Three compounds from ChEMBL document CHEMBL4364242, “Novel cationic bis(acylhydrazones) as modulators of Epstein-Barr virus immune evasion acting through disruption of interaction between nucleolin and G-quadruplexes of EBNA1 mRNA” (Eur J Med Chem, 2019) can be followed below.

Activity calls are given as the source filed them. No cut-off for these calls is given here.

The test system of series [1] is NCI-H1299. The experiment in a line: Effect on 235Gar-OVA expression in human H1299 cells at 10 uM incubated for 40 hrs by western blot analysis. The arrangement: unit not given here. The format is functional. The gist of the method: (§1)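 OVA or 235GAr-OVA constructs transiently transfected into H1299 cells, followed by 40 h exposure to 10 μM compound or DMSO. Whole-cell lysates immunoblotted with rabbit anti-OVA; signal normalized to GAPDH. Experiments repeated at least three times.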
Background: Immunoblotting shows a protein as a band on a membrane.

A short description of series [2]: Displacement of TO from EB virus g4-EBNA1 mRNA measured after 5 mins by FID assay. Also noted: species or system human gammaherpesvirus 4. The gist of the method:
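g4-EBNA1 RNA annealed 95 °C 5 min in K100 buffer (10 mM KAsO2Me2, 100 mM KCl, 1 mM EDTA, 1% DMSO), then mixed with TO; final 0.25 μM RNA and 0.5 μM TO, ligand 0–2.5 μM. Fluorescence read after 5 min shaking (485/520 nm), in duplicate. Displacement = 100×(1−F/F0); DC50 interpolated from the curve.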

The species entered for a further series is Homo sapiens. The experiment in a line: Binding affinity to […] assessed as increase in melting temperature at 1 uM by fluorescence method. The gist of the method:
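F-25TAG-T telomeric DNA (5'-FAM/3'-TAMRA) melted with 1 μM ligand in K-100 buffer (10 mM LiAsO2Me2, 100 mM KCl, pH 7.3). Heating 25–95 °C at 0.5 °C/min. ΔTm derived from first-derivative Tm maxima relative to the no-ligand run.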

Series [3] has as its system human gammaherpesvirus 4. The series can be described thus: Binding affinity to EBNA1 G4-quadruplex in human H1299 cells assessed as EB virus EBNA1 deleted GAr expression at 10 uM incubated for 40 hrs by western blot analysis. The format is cell-based. The gist of the method: (§2)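 H1299 cells in RPMI-1640 with 10% FBS at 37 °C, 5% CO2, transiently transfected with EBNA1 or EBNA1ΔGAr constructs, then treated with 10 μM compound (DMSO vehicle) for 40 h. Lysates taken 48 h post-transfection and western blotted with anti-EBNA1 (OT1X). Levels normalized to GAPDH; at least three repeats.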

Series [4] relates to human gammaherpesvirus 4. The series can be described thus: Binding affinity to EB virus F-g4-EBNA1 mRNA assessed as increase in melting temperature at 1 uM by fluorescence method.
Series [5] concerns NCI-H1299. The series can be described thus: Cytotoxicity against OVA-over expressing human H1299 cells at 10 uM incubated for 40 hrs. The class given is cell-based. Particulars: nci-h1299, 40 h.
Series [6] relates to NCI-H1299. The experiment in a line: Cytotoxicity against 235Gar-OVA-over expressing human H1299 cells at 10 uM incubated for 40 hrs. The format is cell-based. The settings on record: nci-h1299, 40 h.
The subject of series [7] is human gammaherpesvirus 4. The experiment in a line: Binding affinity to EBNA1 G4-quadruplex in human H1299 cells assessed as EB virus EBNA1 expression at 10 uM incubated for 40 hrs by western blot analysis. The class given is cell-based. The essentials:
as §2

In series [8] the test system is NCI-H1299. The series can be described thus: Effect on OVA expression in human H1299 cells at 10 uM incubated for 40 hrs by western blot analysis. The class given is functional. The arrangement: unit not given here. The essentials:
as §1

Series [9] in a line: Binding affinity to […] (unknown origin) assessed as increase in melting temperature at 1 uM by fluorescence method. The gist of the method: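 Labeled F-myc22-T DNA (5'-FAM/3'-TAMRA) melted with 1 μM ligand in K-1 buffer (10 mM LiAsO2Me2, 1 mM KCl, 99 mM LiCl, pH 7.3). Ramp 0.5 °C/min from 25 to 95 °C. Tm taken from first-derivative maxima and ΔTm calculated versus ligand-free control.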

The nature of series [10]: Inhibition of native NCL/EB virus G4-EBNA1 mRNA interaction in human H1299 cells assessed as reduction in PLA signals per cell at 5 uM incubated for overnight by proximity ligation assay (reference value: 1.83 +/- 0.54). The format is cell-based.
The nature of series [11]: Growth inhibition of human MUTU-I cells incubated for 24 hrs by MTT assay. The gist of the method:
(§3)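 Mutu-1 EBV-positive Burkitt lymphoma cells, about 30,000 per well, treated with compound (0.5–100 μM) or DMSO for 24 or 48 h. MTT (5 mg/mL) added for 4 h, formazan dissolved in isopropanol/0.1 N HCl/10% Triton X-100, absorbance at 540 nm; viability expressed versus DMSO.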

Series [12] concerns NCI-H1299. The experiment in a line: Effect on 235Gar-OVA expression in human H1299 cells incubated for 40 hrs by western blot analysis. The class given is functional, cell-based. The gist of the method:
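235GAr-OVA-transfected H1299 cells treated 40 h with compound at 0, 7.5, 10 or 15 μM. Anti-OVA western blot with band intensities normalized to GAPDH.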

Series [13] can be described thus: Growth inhibition of human MUTU-I cells incubated for 48 hrs by MTT assay. The essentials:
as §3
In general terms: Tetrazolium dyes change colour on reduction, which living cells bring about.

A short description of series [14]: Inhibition of recombinant NCL (unknown origin)/GM mRNA (unknown origin) interaction at 10 uM by RNA pull-down assay. The essentials: (§4)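 Biotin-TEG RNA (g4-EBNA1 or non-G4 GM) folded in 10 mM Tris pH 7.5, 100 mM KCl, 0.1 mM EDTA (95 °C 5 min, cooled 2 °C/min), then bound to blocked streptavidin beads. 200 ng recombinant NCL added for 90 min at room temperature with 10 μM compound or DMSO. Beads washed up to 800 mM KCl; eluates western-blotted for NCL.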

Series [15] in a line: Inhibition of recombinant NCL (unknown origin)/EB virusG4-EBNA1 mRNA interaction at 10 uM by RNA pull-down assay. The essentials:
as §4

Series [16] can be described thus: Inhibition of human NCL/EB virus G4-EBNA1 mRNA interaction in human MUTU-I cells assessed as reduction in PLA signals per cell at 5 uM incubated for […] by proximity ligation assay (reference value: 1.68 +/- 0.44). The class given is cell-based. The gist of the method: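 Mutu-1 cells carrying endogenous EBNA1 treated 36 h with 5 μM compound or DMSO. Processed by EBNA1 mRNA in situ hybridization combined with an anti-nucleolin PLA; nuclear PLA dots per cell counted across two biological replicates, ≥200 cells per sample.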

For series [17], the system named is NCI-H1299. The experiment in a line: Immunostimulatory activity in human H1299 cells transfected with murine MHC class I Kb and OVA cocultured with mouse CD8+ T-cells assessed as increase in IL-2 level at 5 or 10 uM incubated for 3 days by ELISA. The class given is functional, cell-based. The gist of the method:
(§5)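 H1299 cells co-transfected with mouse Kb and OVA or GAr-OVA, treated with 5 or 10 μM compound or DMSO. After 40 h, 10^5 cells co-cultured with 4×10^5 naive OT-I CD8+ T cells from female mouse lymph nodes, 37 °C, for 3 days. IL-2 in supernatant measured by ELISA.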

In series [18] the test system is NCI-H1299. The experiment in a line: Immunostimulatory activity in human H1299 cells transfected with murine MHC class I Kb and 235GAr-OVA cocultured with mouse CD8+ T-cells assessed as increase in IL-2 level at 5 or 10 uM incubated for 3 days by ELISA. The class given is functional. The gist of the method: as §5
For orientation: An ELISA detects its analyte on a solid surface through an enzyme-linked reagent.

Series [19] has as its system NCI-H1299. The series can be described thus: Immunostimulatory activity in human H1299 cells transfected with murine MHC class I Kb and 235GAr-OVA cocultured with mouse CD8+ T-cells assessed as increase in IL-2 level at 10 uM incubated for 3 days by ELISA. The format is functional. The gist of the method:
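Kb/235GAr-OVA co-transfected H1299 cells, exposed to compound for 40 h, then 10^5 cells incubated 3 days at 37 °C with 4×10^5 OT-I CD8+ T cells. Supernatant IL-2 quantified by ELISA.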

As usually defined, the IC50 is the concentration at which inhibition is half-maximal. Broadly, the ΔTm is the shift of the melting midpoint relative to a reference. By GI50 is commonly meant the concentration that inhibits growth by half.

As to `O=C(N/N=C/c1ccc2c(ccc[n+]2Cc2ccccc2)c1)c1cccc(C(=O)N/N=C/c2ccc3c(ccc[n+]3Cc3ccccc3)c2)n1.[Br-].[Br-]`, the Activity with NCI-H1299 [1] was 58; in the series with NCI-H1299 [5], “Toxic”; in the series with NCI-H1299 [6], “Toxic”; in the series with NCI-H1299 [8], 70. For the same compound, in [2], the half-inhibitory concentration (IC50) is 0.72 µM. Besides, the shift in melting temperature (ΔTm) (in the series filed under Homo sapiens; in series [9]) was 15 to 30 °C in each case. In addition, the outcome in the series with human gammaherpesvirus 4 [3], in the series on human gammaherpesvirus 4 [4] and with human gammaherpesvirus 4 [7] was Active.

With `C[n+]1ccc(/C=N/NC(=O)c2ccc3ccc4ccc(C(=O)N/N=C/c5cc[n+](C)c6ccccc56)nc4c3n2)c2ccccc21.[I-].[I-]`, the Activity in the series with NCI-H1299 [1] is 189; in [10] it was 0.4; in the series on NCI-H1299 [12], “Dose-dependent effect”; in [16] it was 0.59; in the series on NCI-H1299 [8] it was 96. In addition, the IC50 in series [2] amounted to 0.3 µM. For the same compound, the ΔTm in the series filed under Homo sapiens lay within 15 to 30 °C; in the series with human gammaherpesvirus 4 [4] it was 20 to 30 °C; in [9] it was 15 to 30 °C. The GI50 at 24 h in series [11] lay within 50 to 100 µM. The result in the series with human gammaherpesvirus 4 [3] and in the series on NCI-H1299 [17] was inactive. In addition, growth in [13] was halved (GI50 at 48 h) at 20 µM. In series [14], the inhibition result is “inactive”. Moreover, the fold change (FC) in [15] was 10; in the series on NCI-H1299 [18], greater than 2. Moreover, in the series on human gammaherpesvirus 4 [7], the outcome was Active.

For the compound `C[n+]1ccc(/C=N/NC(=O)c2cccc(C(=O)N/N=C/c3cc[n+](C)c4ccccc34)n2)c2ccccc21.[I-].[I-]`, the Activity in the series on NCI-H1299 [1] is 162; in [10], 0.27; in the series on NCI-H1299 [12] it was “Dose-dependent effect”; with NCI-H1299 [8] it was 101. The compound also returned a half-inhibitory concentration (IC50) in series [2] of 0.26 µM. Further, the ΔTm (in the series filed under Homo sapiens; in [9]) was 15 to 30 °C each time. For the same compound, the GI50 at 24 h in [11] was greater than 100 µM. For the same compound, the “fold change (FC)” value was greater than 2 with NCI-H1299 [19] and 10 in [15]. The outcome in the series with human gammaherpesvirus 4 [3] and in the series on NCI-H1299 [17] was inactive. The GI50 at 48 h in series [13] is no less than 100 µM. The outcome in the series with human gammaherpesvirus 4 [4] and in the series with human gammaherpesvirus 4 [7] was Active. Besides, the inhibition result in series [14] was “inactive”.
